ChEMBL document CHEMBL3808289, “Discovery of a Selective Series of Inhibitors of Plasmodium falciparum HDACs” (ACS Med Chem Lett, 2016)
Activity calls are given as the source filed them. The calls are words filed in the database; no cut-off is given here.

What was measured:
[1] = Intrinsic clearance in CD1 mouse liver microsomes at 1 uM by LC-MS/MS analysis; format: ADME; conditions: read-out: CLH
[2] = target: Histone deacetylase 2 (Homo sapiens) (UniProt Q92769); test: Inhibition of human HDAC2 at 5 uM
[3] = Cytotoxicity against human HeLa cells assessed as cell viability after 72 hrs by CellTiter-Glo assay; format: cell-based
Histone deacetylase 1 [4] = target: T1, Histone deacetylase 1 (Homo sapiens, UniProt Q13547); test: Inhibition of human HDAC1 at 5 uM
Histone deacetylase 1 [5] = target: T1, Histone deacetylase 1; test: Inhibition of recombinant human His-tagged HDAC1 expressed in insect cells preincubated for 10 mins followed by addition of FLUOR DE LYS as fluorescent substrate measured after 1 hr by spectrophotometry
[6] = Intrinsic clearance in Han Wistar rat liver microsomes at 1 uM by LC-MS/MS analysis; format: ADME; conditions: read-out: CLH
Plasmodium falciparum = test: Antimalarial activity against Plasmodium falciparum 3D7 infected human erythrocytes assessed as parasite growth inhibition after 72 hrs by spectrophotometry; format: functional, organism-based; conditions: 3D7, 72 h
Method in brief: (§1)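 Cell-based read-outs (parasite growth in erythrocytes; class I HDAC activity in HeLa) were run with multiple repetitions of each assay to limit variability.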

[7] = target: T2, Histone deacetylase 7 (Homo sapiens) (UniProt Q8WUI4); test: Inhibition of human HDAC7 at 5 uM
T2 sequence (whole entry): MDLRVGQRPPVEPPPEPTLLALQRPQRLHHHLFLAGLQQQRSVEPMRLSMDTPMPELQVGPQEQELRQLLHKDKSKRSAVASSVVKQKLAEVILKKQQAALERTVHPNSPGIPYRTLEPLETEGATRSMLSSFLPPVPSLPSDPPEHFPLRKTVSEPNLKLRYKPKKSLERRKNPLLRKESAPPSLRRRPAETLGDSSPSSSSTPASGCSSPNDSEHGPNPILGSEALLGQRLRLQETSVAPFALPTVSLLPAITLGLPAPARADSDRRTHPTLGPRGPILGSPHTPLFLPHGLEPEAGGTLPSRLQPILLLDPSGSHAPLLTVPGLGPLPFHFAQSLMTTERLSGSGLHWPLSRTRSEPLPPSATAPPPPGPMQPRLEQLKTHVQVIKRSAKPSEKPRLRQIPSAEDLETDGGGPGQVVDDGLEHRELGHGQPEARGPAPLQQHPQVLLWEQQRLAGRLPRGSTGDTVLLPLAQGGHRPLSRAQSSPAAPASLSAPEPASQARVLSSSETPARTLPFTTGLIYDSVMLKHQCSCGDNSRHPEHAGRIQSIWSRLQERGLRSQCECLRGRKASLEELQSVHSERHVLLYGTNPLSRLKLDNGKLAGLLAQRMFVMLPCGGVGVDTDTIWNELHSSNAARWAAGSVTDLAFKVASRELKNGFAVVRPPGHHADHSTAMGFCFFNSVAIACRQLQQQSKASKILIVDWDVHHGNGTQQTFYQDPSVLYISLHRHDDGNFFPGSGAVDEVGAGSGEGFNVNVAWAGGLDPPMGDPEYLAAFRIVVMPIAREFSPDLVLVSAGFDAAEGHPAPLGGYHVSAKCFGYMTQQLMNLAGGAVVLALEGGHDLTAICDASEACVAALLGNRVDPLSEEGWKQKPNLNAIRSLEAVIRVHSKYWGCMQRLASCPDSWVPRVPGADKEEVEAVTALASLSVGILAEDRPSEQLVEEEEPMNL

[8] = target: Histone deacetylase 5 (Homo sapiens) (UniProt Q9UQL6); test: Inhibition of human HDAC5 at 5 uM
[9] = target: T3, Protein deacetylase HDAC6 (Homo sapiens) (UniProt Q9UBN7); test: Inhibition of human HDAC6 at 5 uM
T3 sequence (whole entry): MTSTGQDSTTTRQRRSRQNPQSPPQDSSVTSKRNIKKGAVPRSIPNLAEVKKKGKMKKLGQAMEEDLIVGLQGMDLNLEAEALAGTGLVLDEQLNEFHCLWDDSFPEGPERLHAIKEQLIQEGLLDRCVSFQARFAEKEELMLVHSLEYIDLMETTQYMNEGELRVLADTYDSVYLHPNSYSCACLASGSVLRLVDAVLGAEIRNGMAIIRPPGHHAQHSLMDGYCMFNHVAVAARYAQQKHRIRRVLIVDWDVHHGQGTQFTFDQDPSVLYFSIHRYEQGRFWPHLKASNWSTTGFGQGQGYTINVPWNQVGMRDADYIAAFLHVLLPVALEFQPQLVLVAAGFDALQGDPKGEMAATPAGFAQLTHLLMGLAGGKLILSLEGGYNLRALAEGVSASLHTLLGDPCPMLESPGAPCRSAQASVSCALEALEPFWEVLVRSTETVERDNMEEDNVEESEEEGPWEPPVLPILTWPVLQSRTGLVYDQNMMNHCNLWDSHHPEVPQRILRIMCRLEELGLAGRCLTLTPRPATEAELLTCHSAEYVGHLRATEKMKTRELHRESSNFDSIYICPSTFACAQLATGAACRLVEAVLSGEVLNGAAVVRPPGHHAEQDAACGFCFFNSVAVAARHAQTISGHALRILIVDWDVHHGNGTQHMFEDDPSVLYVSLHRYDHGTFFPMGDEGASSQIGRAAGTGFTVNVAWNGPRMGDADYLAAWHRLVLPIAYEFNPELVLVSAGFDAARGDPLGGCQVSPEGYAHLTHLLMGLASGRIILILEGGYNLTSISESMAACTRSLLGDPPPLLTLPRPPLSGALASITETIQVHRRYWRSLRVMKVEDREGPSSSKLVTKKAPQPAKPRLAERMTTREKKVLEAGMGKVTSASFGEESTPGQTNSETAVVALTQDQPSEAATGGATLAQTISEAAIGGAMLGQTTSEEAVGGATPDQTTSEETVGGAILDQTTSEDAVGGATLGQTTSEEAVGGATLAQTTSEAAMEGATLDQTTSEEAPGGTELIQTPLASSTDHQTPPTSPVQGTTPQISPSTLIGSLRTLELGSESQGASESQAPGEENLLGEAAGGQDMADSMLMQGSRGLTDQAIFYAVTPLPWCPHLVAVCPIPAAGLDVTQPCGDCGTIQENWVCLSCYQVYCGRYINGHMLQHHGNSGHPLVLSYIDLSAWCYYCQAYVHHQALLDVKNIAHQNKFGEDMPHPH

[10] = Inhibition of class 1 histone deacetylase in human HeLa cells using FLUOR DE LYS as fluorescent substrate after 4 hrs by spectrophotometry; format: cell-based; method in brief: as §1
[11] = target: Histone deacetylase 4 (Homo sapiens) (UniProt P56524); test: Inhibition of human HDAC4 at 5 uM
[12] = Inhibition of HDAC1 in Plasmodium falciparum 3D7 infected in human erythrocytes assessed as histone H4 hyperacetylation at lysine8 residue by western blotting method; format: cell-based
Method in brief: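 P. falciparum parasites inside erythrocytes were treated with increasing compound concentrations. Histone H4 lysine 8 acetylation was analysed, and the concentration giving hyperacetylation was expressed as an EC50.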

[13] = Clearance in NMRI mouse plasma 2 mg/kg, iv by LC-MS/MS analysis; format: ADME, organism-based
[14] = target: Histone deacetylase 9 (Homo sapiens) (UniProt Q9UKV0); test: Inhibition of human HDAC9 at 5 uM
[15] = Intrinsic clearance in human liver microsomes at 1 uM by LC-MS/MS analysis; format: ADME; conditions: read-out: CLH
Histone deacetylase 3 = Histone deacetylase 3 (Homo sapiens, UniProt O15379); test: Inhibition of human HDAC3
Method in brief: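 HDAC3 was measured within a human HDAC enzyme panel (HDAC1–7 and 9), with concentrations tested up to 5 μM.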

[16] = Cytotoxicity against human HUVEC cells assessed as cell viability after 72 hrs by CellTiter-Glo assay; format: cell-based
HDAC1 = test: Selectivity index, ratio of IC50 for HDAC1 in human HeLa cells to EC50 for Plasmodium falciparum 3D7 infected human erythrocytes; format: toxicity, cell-based; conditions: read-out: Ratio IC50/EC50
Plasma = test: Drug uptake in NMRI mouse plasma at 10 mg/kg, po; format: ADME, organism-based; conditions: in vivo
[17] = Clearance in NMRI mouse plasma; format: ADME, organism-based
[18] = system: Plasmodium falciparum 3D7; test: Inhibition of recombinant Plasmodium falciparum 3D7 Flag-tagged HDAC1 Y301H mutant assessed as loss of enzyme activity
Method in brief: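 The Y301H mutant is a putative catalytic-site mutant of PfHDAC1. It was expressed as a Flag-fusion in insect or mammalian cells and purified on anti-Flag affinity gel. Deacetylase activity was measured in vitro with fluorogenic substrates, alongside wild-type PfHDAC1.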

T1 sequence (Q13547 whole entry): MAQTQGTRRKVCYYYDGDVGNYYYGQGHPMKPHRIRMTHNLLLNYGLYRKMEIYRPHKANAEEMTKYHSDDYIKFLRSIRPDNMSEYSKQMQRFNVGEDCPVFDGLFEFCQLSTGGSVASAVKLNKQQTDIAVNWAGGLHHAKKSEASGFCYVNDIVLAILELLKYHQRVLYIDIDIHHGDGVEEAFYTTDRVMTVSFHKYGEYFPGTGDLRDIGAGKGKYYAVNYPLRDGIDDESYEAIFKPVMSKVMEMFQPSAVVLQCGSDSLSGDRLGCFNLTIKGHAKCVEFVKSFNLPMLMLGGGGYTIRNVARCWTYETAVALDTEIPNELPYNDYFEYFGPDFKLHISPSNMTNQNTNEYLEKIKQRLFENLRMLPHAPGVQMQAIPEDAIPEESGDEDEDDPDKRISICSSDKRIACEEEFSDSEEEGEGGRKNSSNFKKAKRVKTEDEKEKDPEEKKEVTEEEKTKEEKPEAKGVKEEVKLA
Sequence of Histone deacetylase 2 (Homo sapiens) (Q92769 whole entry): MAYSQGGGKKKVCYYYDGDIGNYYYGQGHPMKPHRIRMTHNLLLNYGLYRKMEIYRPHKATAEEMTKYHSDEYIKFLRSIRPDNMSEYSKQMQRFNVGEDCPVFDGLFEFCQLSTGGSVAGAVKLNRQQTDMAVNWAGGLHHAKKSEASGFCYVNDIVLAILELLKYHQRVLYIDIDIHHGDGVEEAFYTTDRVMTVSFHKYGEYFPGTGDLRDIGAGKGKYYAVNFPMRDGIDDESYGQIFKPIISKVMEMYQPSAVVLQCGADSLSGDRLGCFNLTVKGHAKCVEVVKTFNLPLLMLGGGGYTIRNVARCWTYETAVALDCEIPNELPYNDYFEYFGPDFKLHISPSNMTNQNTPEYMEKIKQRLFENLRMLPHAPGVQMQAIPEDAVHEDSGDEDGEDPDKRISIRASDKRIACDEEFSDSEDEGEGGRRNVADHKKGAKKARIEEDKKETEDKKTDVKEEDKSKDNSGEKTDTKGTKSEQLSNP
Sequence of Histone deacetylase 3 (O15379 whole entry): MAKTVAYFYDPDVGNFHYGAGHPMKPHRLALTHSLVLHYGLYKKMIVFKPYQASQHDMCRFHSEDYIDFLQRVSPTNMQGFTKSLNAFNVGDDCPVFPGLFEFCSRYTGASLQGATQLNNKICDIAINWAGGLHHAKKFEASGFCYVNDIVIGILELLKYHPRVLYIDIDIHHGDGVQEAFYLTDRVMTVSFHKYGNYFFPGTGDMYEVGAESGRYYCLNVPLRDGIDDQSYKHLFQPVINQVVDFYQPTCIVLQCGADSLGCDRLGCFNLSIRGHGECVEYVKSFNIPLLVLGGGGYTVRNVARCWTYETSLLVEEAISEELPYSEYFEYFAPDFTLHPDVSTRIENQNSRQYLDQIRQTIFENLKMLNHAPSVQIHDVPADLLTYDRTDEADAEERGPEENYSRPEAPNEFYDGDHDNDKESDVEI
Sequence of Histone deacetylase 5 (Homo sapiens) (Q9UQL6 whole entry): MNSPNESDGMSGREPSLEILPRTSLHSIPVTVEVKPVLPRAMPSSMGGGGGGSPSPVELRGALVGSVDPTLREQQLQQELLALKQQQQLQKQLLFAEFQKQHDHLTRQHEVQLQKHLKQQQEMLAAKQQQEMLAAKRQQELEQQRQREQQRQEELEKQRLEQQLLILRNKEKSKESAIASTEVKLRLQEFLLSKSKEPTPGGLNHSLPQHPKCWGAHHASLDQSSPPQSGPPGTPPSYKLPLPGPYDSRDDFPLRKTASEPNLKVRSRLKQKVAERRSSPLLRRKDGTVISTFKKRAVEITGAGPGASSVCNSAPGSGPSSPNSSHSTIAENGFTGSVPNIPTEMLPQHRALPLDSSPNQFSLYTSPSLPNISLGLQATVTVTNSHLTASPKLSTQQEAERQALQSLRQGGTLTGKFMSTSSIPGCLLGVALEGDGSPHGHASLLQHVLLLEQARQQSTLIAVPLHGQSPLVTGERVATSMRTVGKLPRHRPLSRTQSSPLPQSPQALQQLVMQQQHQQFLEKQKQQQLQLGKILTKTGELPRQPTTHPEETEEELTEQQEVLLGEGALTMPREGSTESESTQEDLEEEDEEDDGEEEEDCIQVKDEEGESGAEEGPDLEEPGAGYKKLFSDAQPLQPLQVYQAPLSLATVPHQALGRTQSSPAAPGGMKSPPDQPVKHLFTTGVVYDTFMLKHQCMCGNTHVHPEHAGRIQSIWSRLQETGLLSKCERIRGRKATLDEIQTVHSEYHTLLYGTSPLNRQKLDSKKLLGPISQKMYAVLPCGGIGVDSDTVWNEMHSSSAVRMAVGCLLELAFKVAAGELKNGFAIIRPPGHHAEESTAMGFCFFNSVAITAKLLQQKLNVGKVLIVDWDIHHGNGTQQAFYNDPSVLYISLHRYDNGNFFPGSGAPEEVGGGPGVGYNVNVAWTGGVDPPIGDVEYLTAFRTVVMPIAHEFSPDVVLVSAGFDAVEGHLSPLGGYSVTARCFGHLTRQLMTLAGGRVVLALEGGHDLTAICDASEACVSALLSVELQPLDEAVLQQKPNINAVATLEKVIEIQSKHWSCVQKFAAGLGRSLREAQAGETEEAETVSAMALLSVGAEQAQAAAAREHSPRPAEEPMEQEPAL
Sequence of Histone deacetylase 4 (Homo sapiens) (P56524 whole entry): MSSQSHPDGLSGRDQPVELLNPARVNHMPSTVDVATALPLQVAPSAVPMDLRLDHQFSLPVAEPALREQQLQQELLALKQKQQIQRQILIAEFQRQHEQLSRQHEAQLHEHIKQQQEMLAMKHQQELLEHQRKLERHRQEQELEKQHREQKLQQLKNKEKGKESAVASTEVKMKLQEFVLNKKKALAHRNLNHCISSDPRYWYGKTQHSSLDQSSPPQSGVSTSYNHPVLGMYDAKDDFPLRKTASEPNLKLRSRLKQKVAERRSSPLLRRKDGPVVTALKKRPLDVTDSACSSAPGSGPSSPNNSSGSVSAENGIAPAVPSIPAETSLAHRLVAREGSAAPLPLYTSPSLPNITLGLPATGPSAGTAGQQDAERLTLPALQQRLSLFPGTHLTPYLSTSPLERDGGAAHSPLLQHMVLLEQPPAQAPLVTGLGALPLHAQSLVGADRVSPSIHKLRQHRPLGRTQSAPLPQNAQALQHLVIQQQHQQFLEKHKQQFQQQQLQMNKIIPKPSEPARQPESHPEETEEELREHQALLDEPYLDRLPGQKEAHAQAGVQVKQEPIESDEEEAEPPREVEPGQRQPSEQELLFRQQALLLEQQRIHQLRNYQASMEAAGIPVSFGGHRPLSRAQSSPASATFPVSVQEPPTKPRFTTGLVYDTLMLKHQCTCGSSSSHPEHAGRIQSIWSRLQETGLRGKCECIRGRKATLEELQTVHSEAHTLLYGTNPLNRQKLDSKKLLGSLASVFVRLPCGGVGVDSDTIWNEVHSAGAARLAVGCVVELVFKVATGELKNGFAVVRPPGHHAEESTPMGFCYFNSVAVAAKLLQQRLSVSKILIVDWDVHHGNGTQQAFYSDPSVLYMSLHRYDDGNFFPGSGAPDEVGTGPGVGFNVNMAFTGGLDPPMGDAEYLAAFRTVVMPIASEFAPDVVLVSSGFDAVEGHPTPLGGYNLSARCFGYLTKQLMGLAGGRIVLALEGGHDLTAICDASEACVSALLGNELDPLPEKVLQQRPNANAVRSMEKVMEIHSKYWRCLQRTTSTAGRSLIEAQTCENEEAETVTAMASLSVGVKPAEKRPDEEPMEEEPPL
Sequence of Histone deacetylase 9 (Homo sapiens) (Q9UKV0 whole entry): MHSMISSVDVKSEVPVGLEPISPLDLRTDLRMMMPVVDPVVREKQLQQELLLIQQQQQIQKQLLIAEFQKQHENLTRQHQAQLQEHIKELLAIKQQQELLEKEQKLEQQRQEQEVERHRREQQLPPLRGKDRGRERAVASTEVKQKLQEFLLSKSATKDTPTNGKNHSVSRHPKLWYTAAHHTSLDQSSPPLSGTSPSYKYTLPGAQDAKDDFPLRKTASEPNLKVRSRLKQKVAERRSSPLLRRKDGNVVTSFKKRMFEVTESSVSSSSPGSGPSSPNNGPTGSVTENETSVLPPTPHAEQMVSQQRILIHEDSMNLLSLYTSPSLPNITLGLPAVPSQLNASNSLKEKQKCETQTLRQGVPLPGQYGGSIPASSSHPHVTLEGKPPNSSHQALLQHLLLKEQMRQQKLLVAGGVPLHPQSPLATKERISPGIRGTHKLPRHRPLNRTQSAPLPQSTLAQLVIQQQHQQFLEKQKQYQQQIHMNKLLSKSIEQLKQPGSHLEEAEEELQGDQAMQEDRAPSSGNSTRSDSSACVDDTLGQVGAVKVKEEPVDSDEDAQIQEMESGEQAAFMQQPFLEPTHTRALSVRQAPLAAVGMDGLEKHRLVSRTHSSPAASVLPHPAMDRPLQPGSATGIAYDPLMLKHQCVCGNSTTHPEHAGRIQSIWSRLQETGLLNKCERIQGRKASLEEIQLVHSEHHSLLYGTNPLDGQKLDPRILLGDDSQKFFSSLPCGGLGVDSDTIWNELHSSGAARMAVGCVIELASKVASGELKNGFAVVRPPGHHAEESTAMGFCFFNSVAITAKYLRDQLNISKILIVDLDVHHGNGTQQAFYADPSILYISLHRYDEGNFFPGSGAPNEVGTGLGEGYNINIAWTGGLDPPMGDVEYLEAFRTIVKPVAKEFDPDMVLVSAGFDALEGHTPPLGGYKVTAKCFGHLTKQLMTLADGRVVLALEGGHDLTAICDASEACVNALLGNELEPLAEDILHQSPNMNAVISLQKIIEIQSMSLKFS

SMILES: CNC(=O)CCCCC[C@H](NC(=O)c1cncs1)c1ncc(-c2ccc(-c3ccn[nH]3)cc2)[nH]1
- microsomal CLint at 1 µM [1]: 12 µL/min/mg
- inhibition [2]: inactive
- CC50 at 72 h [3]: > 25000 nM
- inhibition (Histone deacetylase 1 [4]): inactive
- IC50 (Histone deacetylase 1 [5]): 1850 nM
- microsomal CLint at 1 µM [6]: 27 µL/min/mg
- EC50 (Plasmodium falciparum): 450 nM
- inhibition [7]: inactive
- inhibition [8]: inactive
- inhibition [9]: inactive
- IC50 [10]: 16600 nM
- inhibition [11]: inactive
- EC50 [12]: 350 nM
- clearance [13]: 247 mL/min/kg
- inhibition [14]: inactive
- microsomal CLint at 1 µM [15]: 19 µL/min/mg
- IC50 (Histone deacetylase 3): 330 nM
- CC50 at 72 h [16]: > 25000 nM

SMILES: CNC(=O)CCCCC[C@H](NC(=O)C12CCN(CC1)CC2)c1ncc(-c2ccc3ccccc3c2)[nH]1
- selectivity ratio (HDAC1): 12
- Drug uptake (Plasma): Not Active
- IC50 (Histone deacetylase 1 [5]): 340 nM
- EC50 (Plasmodium falciparum): 310 nM
- IC50 [10]: 3770 nM
- clearance [17]: 60 mL/min/kg

SMILES: CCC(=O)CCCCC[C@H](NC(=O)C1CN(C)C1)c1ncc(-c2cc3ccccc3nc2OC)[nH]1
- inhibition [18]: inactive
